Experimental data: publication PMC3706105 (Breast cancer research and treatment, 2012)
Blank lines part the entries; values can stand above or below the compound they belong to.

Assays:
P38 MAPK = experiment: Immunoblot pP38; type: cell-based, human; details: densitometry of immunoblot
Outline: (§1)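 MDA-MB-231 cells treated with test compound, e.g. 10 ppm for 1–24 h. For P38 inhibition, cells were pretreated 1 h with SB203580, then co-treated 4 h. Lysed in Tris pH 7.5/NP-40/SDS/deoxycholate buffer with phosphatase and protease inhibitors. 20–50 μg protein resolved by 10 or 12% SDS-PAGE, wet-transferred and blocked in 5% BSA/TBS-Tween. Phospho-specific primaries at 1:1000, HRP secondaries at 1:5,000, chemiluminescent detection; band densitometry.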

MDA-MB-231 [1] = experiment: XTT viability assay; type: cell-based, human; details: MDA-MB-231, XTT
Outline: (§2)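 Seeding in normal growth medium in 96-well plates: 1500 cells/well for MCF10A, MDA-MB-231 and MDA-MB-436, 4000 for MCF-7. Next day, phenol-free DMEM with 10% charcoal-stripped FBS containing final concentrations of test compound or acetone vehicle, the vehicle matched to the highest dose only. After 3 days, XTT reagent 2–3 h at 37 °C. Absorbance at 450 nm minus 750 nm reference and medium blank, expressed as % of control; IC50 interpolated from sigmoidal dose–response curves.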

MDA-MB-231 [2] = experiment: Cell cycle analysis; type: cell-based, human; details: 48 hours
MCF-7 [3] = experiment: XTT viability assay; type: cell-based, human; details: MCF-7, XTT
Outline: as §2

MCF-7 mammospheres [4] = experiment: Integrity of mature primary mammospheres; type: cell-based, human; details: mature MCF-7 mammospheres; for mammosphere numbers (≥100μM), percentage of vehicle treated control: 5 days of treatment, vehicle control 86.7±6.8
MCF10A [5] = experiment: XTT viability assay; type: cell-based
MCF-7 mammospheres [6] = experiment: Mammosphere formation; type: cell-based, human; details: MCF-7 primary mammospheres
Outline: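 MCF-7 cells trypsinised (0.05% trypsin/EDTA), PBS-washed twice and sieved to single cells. Diluted to 10,000 cells/mL in serum-free phenol-red-free MEBM with 5 μg/ml insulin, 20 ng/ml EGF, 20 ng/ml bFGF, 1× B27 and 0.5 μg/ml hydrocortisone, and plated on ultralow-attachment 96-well plates. Next day, test compound (ppm) or 0.6% acetone final vehicle added; medium replenished every 3–4 days. Spheres over size threshold counted per well at 5×; triplicate wells ± SD, paired t-test.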

ATF2 = experiment: Immunoblot pATF2; type: cell-based, human
Outline: as §1

MDA-MB-231 cells [7] = experiment: Hoechst33342 nuclear staining; type: cell-based, human; details: MDA-MB-231, 5-10 ppm, 24 hours, Hoechst staining
BJ fibroblast = experiment: Cell cycle analysis; type: cell-based; details: 5 ppm, 48 hours
MDA-MB-231 cells [8] = experiment: XTT viability after timed SL exposure and removal; type: cell-based, human; details: MDA-MB-231, 5ppm and 10ppm, XTT at 24 hours
Outline: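 MDA-MB-231 cells exposed to test compound at 5 or 10 ppm for 2, 4 or 24 h. Medium was then removed, cells washed, and growth medium without compound added. XTT viability read 24 h after treatment start, as % of vehicle controls, mean ± SD; two-tailed paired Student's t-test against vehicle.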

MDA-MB-436 [9] = experiment: XTT viability assay; type: cell-based, human; details: MDA-MB-436, XTT
Outline: as §2

T47D = experiment: XTT viability assay; type: cell-based, human
MAPKAPK = experiment: Immunoblot pT334 MAPKAPK; type: cell-based, human; details: MDA-MB-231, SB203580 exposure
Outline: as §1

MDA-MB-436 [10] = experiment: Cell cycle analysis; type: cell-based, human; details: MDA-MB-436, 10ppm, 48 hours
MDA-MB-436 [11] = experiment: Crystal violet growth assay; type: cell-based, human
Outline: (§3)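 Cell seeding in 96-well plates was 1500 cells/well (MDA-MB-231, MDA-MB-436, BJ fibroblasts) or 4000 (MCF-7). Next day, phenol-free DMEM with 10% charcoal-stripped FBS plus test compound at 0.5–10 ppm (1.65–33 μM) or acetone vehicle, for up to 10 days. Plates were fixed and stained 15 min with 0.5% crystal violet/25% methanol, washed, dried, and dye eluted in 0.1 M sodium citrate; absorbance 560 nm, % of vehicle, triplicates ± SD. Day-7 IC50 by linear-regression interpolation.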

[12] = system: MCF-7 secondary mammospheres; experiment: XTT viability assay on mammospheres; type: cell-based, human; details: 5 days
ALDH1 = experiment: Aldefluor ALDH1 activity in mammospheres; type: cell-based, human; details: MCF-7 primary mammospheres grown with GR-24; vehicle 6%
MCF-7 [13] = experiment: Cell cycle analysis; type: cell-based, human; details: MCF-7, 10ppm, 48 hours
MCF-7 [14] = experiment: Crystal violet growth assay; type: cell-based, human
Outline: as §3

MDA-MB-231 [15] = experiment: Crystal violet growth assay; type: cell-based, human
Outline: as §3

BJ fibroblasts = experiment: Crystal violet growth assay; type: cell-based; details: 0.5 to 10ppm, up to 10 days
Outline: as §3

MDA-MB-231 mammospheres = experiment: Mammosphere formation; type: cell-based, human
Outline: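 Single-cell MDA-MB-231 suspensions grown as mammospheres in serum-free phenol-red-free CnT-27 medium with growth additives on ultralow-attachment 96-well plates. Next day, test compound (ppm) or vehicle (0.6% acetone final) added; medium replenished every 3–4 days. Mammospheres above size threshold counted per well; triplicate wells, mean ± SD, two-tailed paired t-test versus vehicle.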

MCF10A [16] = experiment: Cell cycle analysis; type: cell-based; details: 0.5-10ppm, 48 hours

IC50 (ppm) at 72hours (MDA-MB-231 [1]): 2.9 ppm
IC50 (ppm) at 72hours (MCF-7 [3]): 8.1 ppm
IC50 (ppm) at 72hours (MDA-MB-436 [9]): 5.9 ppm
IC50 (ppm) at 72hours (T47D): 8.6 ppm
Compound: CC1=CC(O/C=C2/C(=O)c3c(c4cc(-c5scc6c5OCCO6)ccc4n3C)C2C)OC1=O (stereo not drawn) [ST362]
increase in pP38 levels compared to vehicle (P38 MAPK; MDA-MB-231, 4 hours): 5 fold
increase in pP38 levels compared to vehicle (P38 MAPK; MDA-MB-231, 8 hours): 13 fold
SubG1/poptosis (MDA-MB-231 [2]; MDA-MB-231, 5 ppm, vehicle 0.41): 4.17
Cell Cycle Distribution (%) S (MDA-MB-231 [2]; MDA-MB-231, 5 ppm, vehicle 13.02): 11.90%
Cell Cycle Distribution (%) G2 (MDA-MB-231 [2]; MDA-MB-231, 5 ppm, vehicle 24.08): 37.93%
Cell Cycle Distribution (%) G1 (MDA-MB-231 [2]; MDA-MB-231, 5 ppm, vehicle 60.43): 42.17%
mammosphere numbers (≥100μM), percentage of vehicle treated control (MCF-7 mammospheres [4]; 2.5ppm): 6±1.7%
mammosphere morphology (MCF-7 mammospheres [4]; 5 and 2.5ppm, after 48 hours): looser morphology and appeared to be dissociating
mammosphere numbers (≥100μM), percentage of vehicle treated control (MCF-7 mammospheres [4]; 5ppm): 8.3±3.5%
IC50 (ppm) at 72hours (MCF10A [5]): >15 ppm
reduction in viability (MCF10A [5]; between day 10 and 14 (so in the source)): 20%
mammosphere formation (MCF-7 mammospheres [6]; 1ppm): significantly inhibited mammosphere formation
mammosphere growth (MCF-7 mammospheres [6]; 2.5ppm, 7 days): able to block mammosphere growth
phosphorylation of ATF2 (ATF2; MDA-MB-231, immunoblot, SL treatment 4-8 hours): induced
nuclear changes indicative of apoptosis (MDA-MB-231 cells [7]): increased nuclear condensation and fragmentation
SubG1/poptosis (BJ fibroblast; vehicle 0.21): 0.72
Cell Cycle Distribution (%) S (BJ fibroblast; vehicle 2.510): 1.580%
Cell Cycle Distribution (%) G2 (BJ fibroblast; vehicle 10.17): 12.86%
Cell Cycle Distribution (%) G1 (BJ fibroblast; vehicle 84.25): 83.42%
cell viability after 2 hours exposure (MDA-MB-231 cells [8]; SL removed): No changes in cell viability
cell viability after 4 hours exposure (MDA-MB-231 cells [8]; SL removed, p<0.01): significant decrease in viability
cell viability after continual exposure (24h) compared to 4 hours exposure (MDA-MB-231 cells [8]; p<0.001): greater reduction in cell viability

Compound: C[S+]([O-])c1ccc(-c2nc(-c3ccncc3)c(-c3ccc(F)cc3)[nH]2)cc1 (stereo not drawn) [SB203580, reference compound]
pT334 MAPKAPK phosphorylation (MAPKAPK): decreased in a dose dependent manner
inhibition of ATF2 phosphorylation following SL treatment (ATF2; MDA-MB-231, 20 μM to 40 μM): did not inhibit ATF2 phosphorylation

IC50 of long-term proliferation (MDA-MB-436 [11]; MDA-MB-436, 7 days): 5.2 ppm
IC50 (MDA-MB-436 [11]; read-out: IC50 of long-term proliferation, MDA-MB-436, 7 days): 17.2 µM
IC50 of long-term proliferation (MCF-7 [14]; MCF-7, 7 days): 5.7 ppm
IC50 (MCF-7 [14]; read-out: IC50 of long-term proliferation, MCF-7, 7 days): 18.8 µM
IC50 of long-term proliferation (MDA-MB-231 [15]; MDA-MB-231, 7 days): 5.7 ppm
IC50 (MDA-MB-231 [15]; read-out: IC50 of long-term proliferation, MDA-MB-231, 7 days): 18.8 µM
Compound: CC1=C[C@H](O/C=C2/C(=O)O[C@@H]3c4ccccc4C[C@H]23)OC1=O [GR-24]
increase in sub-G1/apoptotic fraction compared to vehicle (MDA-MB-436 [10]): 3.4 fold
increase in sub-G1/apoptotic fraction compared to vehicle (MDA-MB-231 [2]; MDA-MB-231, 10ppm): 4.6 fold
mammosphere viability (% of vehicle control) ([12]; 2.5ppm): 68.6%±12.4
reduction of mammosphere viability ([12]; 5ppm): approximately 80%
mammosphere viability (% of vehicle control) ([12]; 5ppm, control 98.4%± 3.4): 16.4%± 4.6
ALDH activity (percentage of ALDH positive cells) (ALDH1): 2%
mammosphere growth (MCF-7 mammospheres [6]; 0.5ppm): inhibited to a lesser degree
mammosphere formation (MCF-7 mammospheres [6]; 1ppm): severely attenuated
mammosphere formation (MCF-7 mammospheres [6]; 2.5 –5ppm): completely inhibited
change in subG1 fraction (MCF-7 [13]): no change
growth compared to vehicle (BJ fibroblasts): no significant reduction in growth
mammosphere growth (MDA-MB-231 mammospheres; 2.5ppm): severely attenuated
mammosphere formation (MDA-MB-231 mammospheres; 5ppm): completely blocked
change in cell cycle distribution (MCF10A [16]): no change
